Results as given in ChEMBL document CHEMBL1157464, “1-[(3-Aryloxy-3-aryl)propyl]-1H-imidazoles, new imidazoles with potent activity against Candida albicans and dermatophytes. Synthesis, structure-activity relationship, and molecular modeling studies” (J Med Chem, 2008).
Values after ≈ are worked out from the molar mass of the structure shown.

Columns and labels:
[1] = Cytotoxicity against human U937 cells assessed as reduction of cell viability after 24 hrs by MTT assay; assay type: cell-based, U-937
Method in brief: (§1)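 U937 and K562 cells, from ATCC, plated at 5 × 10^4/mL in phenol-red-free RPMI-1640 with 20% FBS and penicillin/streptomycin. Compounds added 2 h later at 25–100 µg/mL, then 24 h at 37 °C. MTT at 1 mg/mL for 3 h, formazan dissolved in isopropanol with 0.1 N HCl, absorbance read at 570 nm. CC50 is the concentration reducing viability by 50% versus the drug-free control.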

Candida albicans [2] = assay: Antifungal activity against fluconazole-resistant Candida albicans isolated from oropharyngeal or vaginal disease patient after 48 hrs by broth microdilution test; assay type: functional
Arthrodermataceae [3] = assay: Antifungal activity against dermatophytes at 28 degC after 7 days by broth microdilution test; assay type: functional; conditions: 168 h
Method in brief: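 Ten clinical isolates (two M. canis, five M. gypseum, three T. mentagrophytes) tested by NCCLS M38-A broth microdilution in MOPS-buffered RPMI 1640, pH 7.0, over 0.25–128 µg/mL. Conidial/hyphal suspension from PDA slants (28 °C, 7 days) adjusted to 65–70% transmittance at OD530, then diluted 1:50.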

[4] = Cytotoxicity against human K562 cells after assessed as reduction of cell viability 24 hrs by MTT assay; assay type: cell-based; method in brief: as §1
Arthrodermataceae [5] = assay: Antifungal activity against dermatophytes at 28 degC after 5 days by broth microdilution test; conditions: for MFC: Arthrodermataceae
Arthrodermataceae [6] = assay: Antifungal activity against dermatophytes at 28 degC after 48 to 96 hrs by broth microdilution test
Candida albicans [7] = assay: Antifungal activity against Candida albicans ATCC 10261 at 35 degC after 48 to 96 hrs by broth microdilution test; assay type: functional
Method in brief: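 Minimal fungicidal concentration for Candida. […] MFC is the lowest concentration allowing fewer than two colonies (99% killing).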

Candida albicans [8] = assay: Antifungal activity against Candida albicans ATCC 10261 at 35 degC after 48 hrs by broth microdilution test; assay type: functional; conditions: for MIC50: read-out: MIC50
Method in brief: (§2)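 Broth microdilution per NCCLS M27-A2. Stocks in 100% DMSO, diluted in RPMI 1640 with 0.165 M MOPS at pH 7.0; final range 0.25–128 µg/mL. Inoculum 1000–5000 cells/mL from SDA subcultures. […] C. parapsilosis ATCC22019 served as QC strain.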

Candida albicans [9] = assay: Antifungal activity against fluconazole-sensitive Candida albicans Fe40 at 35 degC after 48 hrs by broth microdilution test; assay type: functional; method in brief: as §2
Candida parapsilosis = assay: Antifungal activity against Candida parapsilosis ATCC 22019 at 35 degC after 48 hrs by broth microdilution test; assay type: functional; conditions: for MFC: read-out: MFC; method in brief: as §2
[10] = Therapeutic index, ratio of CC50 for human K562 cells to MIC90 for Candida albicans ATCC 10261; assay type: cell-based
Method in brief: (§3)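 Therapeutic index calculated as CC50 in the given cell line divided by MIC90.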

[11] = Therapeutic index, ratio of CC50 for human U937 cells to MIC90 for Candida albicans ATCC 10261; assay type: cell-based, U-937; method in brief: as §3
[12] = Candida albicans, ATCC 10261, read-out: MFC
[13] = Candida albicans, ATCC 10261, 48 h, read-out: MIC
[14] = Candida albicans, ATCC 10261, 48 h
[15] = Candida albicans, ATCC 10261, 48 h, read-out: MIC90
[16] = Lodderomyces parapsilosis, ATCC 22019, 48 h
[17] = Lodderomyces parapsilosis, ATCC 22019, 48 h, read-out: MIC

Row | Compound | CC50 at 24 h [1] [µM] | MIC (Candida albicans [2]) [µg/mL] | MIC (Arthrodermataceae [3]) [µg/mL] | MIC50 (Arthrodermataceae [3]) [µg/mL] | MIC90 (Arthrodermataceae [3]) [µg/mL] | CC50 at 24 h [4] [µM] | MFC90 (Arthrodermataceae [5]) [µg/mL] | MFC (Arthrodermataceae [5]) [µg/mL] | MFC50 (Arthrodermataceae [6]) [µg/mL] | MFC50 (Candida albicans [7]) [µg/mL] | MFC90 (Candida albicans [7]) [µg/mL] | MFC (Candida albicans [7]; [12]) [µg/mL] | MIC (Candida albicans [8]; [13]) [µg/mL] | MIC50 (Candida albicans [8]; [14]) [µg/mL] | MIC90 (Candida albicans [8]; [15]) [µg/mL] | MIC (Candida albicans [9]) [µg/mL] | MFC (Candida parapsilosis; [16]) [µg/mL] | MIC (Candida parapsilosis; [17]) [µg/mL] | selectivity ratio [10] | selectivity ratio [11] | other results
1 | Clc1ccc(OC(CCn2ccnc2)c2ccccc2)cc1 (stereo not given) | 200 | 6.4 (≈ 20.5 µM) | 18.4 (≈ 58.8 µM) | 16 (≈ 51.2 µM) | 32 (≈ 102 µM) | 256 | 32 (≈ 102 µM) | 25.6 (≈ 81.8 µM) | 16 (≈ 51.2 µM) | 8 (≈ 25.6 µM) | 16 (≈ 51.2 µM) | 10.3 (≈ 32.9 µM) | 3.3 (≈ 10.5 µM) | 2 (≈ 6.39 µM) | 4 (≈ 12.8 µM) | 2 (≈ 6.39 µM) | 32 (≈ 102 µM) | 4 (≈ 12.8 µM) | – | – | –
2 | Clc1ccc(C(CCn2ccnc2)Oc2ccc(Cl)cc2Cl)cc1 (stereo not given) | 172 | 6.4 (≈ 16.8 µM) | 9.8 (≈ 25.7 µM) | 8 (≈ 21 µM) | 16 (≈ 41.9 µM) | 68.8 | 16 (≈ 41.9 µM) | 11 (≈ 28.8 µM) | 8 (≈ 21 µM) | 4 (≈ 10.5 µM) | 8 (≈ 21 µM) | 5.12 (≈ 13.4 µM) | 2.85 (≈ 7.47 µM) | 2 (≈ 5.24 µM) | 4 (≈ 10.5 µM) | 2 (≈ 5.24 µM) | 8 (≈ 21 µM) | 1 (≈ 2.62 µM) | – | – | –
3 | Fc1ccc(C(CCn2ccnc2)Oc2ccc(Cl)cc2Cl)cc1 (stereo not given) | 120 | 5.6 (≈ 15.3 µM) | 13.5 (≈ 37 µM) | 16 (≈ 43.8 µM) | 16 (≈ 43.8 µM) | 74.2 | 64 (≈ 175 µM) | 41 (≈ 112 µM) | 32 (≈ 87.6 µM) | 8 (≈ 21.9 µM) | 8 (≈ 21.9 µM) | 6.9 (≈ 18.9 µM) | 2.9 (≈ 7.94 µM) | 4 (≈ 11 µM) | 4 (≈ 11 µM) | 2 (≈ 5.48 µM) | 4 (≈ 11 µM) | 0.5 (≈ 1.37 µM) | – | – | –
4 | Clc1ccc(C(CCn2ccnc2)Oc2ccccc2)cc1 (stereo not given) | 248 | 14.4 (≈ 46 µM) | 7.2 (≈ 23 µM) | 8 (≈ 25.6 µM) | 8 (≈ 25.6 µM) | 186 | 32 (≈ 102 µM) | 30.4 (≈ 97.2 µM) | 32 (≈ 102 µM) | 16 (≈ 51.2 µM) | 64 (≈ 205 µM) | 29.2 (≈ 93.4 µM) | 8.8 (≈ 28.1 µM) | 8 (≈ 25.6 µM) | 16 (≈ 51.2 µM) | 8 (≈ 25.6 µM) | 16 (≈ 51.2 µM) | 4 (≈ 12.8 µM) | – | – | –
5 | Cc1ccc(OC(CCn2ccnc2)c2ccc(F)cc2)cc1 (stereo not given) | 120 | 9.6 (≈ 30.9 µM) | 10 (≈ 32.2 µM) | 8 (≈ 25.8 µM) | 16 (≈ 51.6 µM) | 383 | 16 (≈ 51.6 µM) | 16 (≈ 51.6 µM) | 16 (≈ 51.6 µM) | 16 (≈ 51.6 µM) | 32 (≈ 103 µM) | 23 (≈ 74.1 µM) | 7 (≈ 22.6 µM) | 4 (≈ 12.9 µM) | 8 (≈ 25.8 µM) | 4 (≈ 12.9 µM) | 32 (≈ 103 µM) | 4 (≈ 12.9 µM) | – | – | –
6 | Cc1ccc(C(CCn2ccnc2)Oc2ccc(Cl)cc2)cc1 (stereo not given) | 168 | 3.6 (≈ 11 µM) | 3.8 (≈ 11.6 µM) | 4 (≈ 12.2 µM) | 4 (≈ 12.2 µM) | 171 | 32 (≈ 97.9 µM) | 25.6 (≈ 78.3 µM) | 32 (≈ 97.9 µM) | 8 (≈ 24.5 µM) | 16 (≈ 49 µM) | 12 (≈ 36.7 µM) | 2.4 (≈ 7.34 µM) | 2 (≈ 6.12 µM) | 4 (≈ 12.2 µM) | 2 (≈ 6.12 µM) | 8 (≈ 24.5 µM) | 4 (≈ 12.2 µM) | 42.8 | 42 | –
7 | Cc1ccc(OC(CCCn2ccnc2)c2ccc(Cl)cc2)cc1 (stereo not given) | 350 | – | – | – | – | 259 | – | – | – | 4 (≈ 11.7 µM) | 8 (≈ 23.5 µM) | 5.6 (≈ 16.4 µM) | 2.1 (≈ 6.16 µM) | 2 (≈ 5.87 µM) | 4 (≈ 11.7 µM) | – | 0.25 (≈ 0.733 µM) | 0.03 (≈ 0.088 µM) | 64.8 | 87.5 | –
8 | Cc1ccc(OC(CCn2ccnc2)c2ccc(Cl)cc2)cc1 (stereo not given) | 325 | 5.6 (≈ 17.1 µM) | 4.6 (≈ 14.1 µM) | 4 (≈ 12.2 µM) | 8 (≈ 24.5 µM) | 227 | 32 (≈ 97.9 µM) | 28.8 (≈ 88.1 µM) | 32 (≈ 97.9 µM) | 8 (≈ 24.5 µM) | 16 (≈ 49 µM) | 10 (≈ 30.6 µM) | 3.2 (≈ 9.79 µM) | 2 (≈ 6.12 µM) | 4 (≈ 12.2 µM) | 2 (≈ 6.12 µM) | 4 (≈ 12.2 µM) | 2 (≈ 6.12 µM) | 56.8 | 81.3 | –
9 | Clc1ccc(OC(CCn2ccnc2)c2ccccc2)c(Cl)c1 (racemic) | 166 | 7.2 (≈ 20.7 µM) | 9.2 (≈ 26.5 µM) | 8 (≈ 23 µM) | 8 (≈ 23 µM) | 121 | 32 (≈ 92.2 µM) | 28.8 (≈ 82.9 µM) | 16 (≈ 46.1 µM) | 8 (≈ 23 µM) | 16 (≈ 46.1 µM) | – | – | 8 (≈ 23 µM) | – | 2 (≈ 5.76 µM) | 8 (≈ 23 µM) | – | – | – | MFC (Candida albicans [7]): 11.4 µg/mL (≈ 32.8 µM); MIC (Candida albicans [8]): 5.3 µg/mL (≈ 15.3 µM); MIC90 (Candida albicans [8]): 8 µg/mL (≈ 23 µM); MIC (Candida parapsilosis): 2 µg/mL (≈ 5.76 µM)
10 | Clc1ccc(COC(Cn2ccnc2)c2ccc(Cl)cc2Cl)cc1 (stereo not given) [ECONAZOLE] | 108 | – | 2.1 (≈ 5.5 µM) | 1 (≈ 2.62 µM) | 4 (≈ 10.5 µM) | 70 | 8 (≈ 21 µM) | 6 (≈ 15.7 µM) | 4 (≈ 10.5 µM) | 16 (≈ 41.9 µM) | 32 (≈ 83.8 µM) | 15 (≈ 39.4 µM) | 4.3 (≈ 11.3 µM) | 4 (≈ 10.5 µM) | 8 (≈ 21 µM) | – | 2 (≈ 5.24 µM) | 2 (≈ 5.24 µM) | 8.8 | 13.5 | –
11 | OC(Cn1cncn1)(Cn1cncn1)c1ccc(F)cc1F [FLUCONAZOLE] | 328 | 128 (≈ 418 µM) | – | – | – | 385 | – | – | – | – | – | > 64 | 15.3 (≈ 50 µM) | 2 (≈ 6.53 µM) | 64 (≈ 209 µM) | 0.25 (≈ 0.816 µM) | 8 (≈ 26.1 µM) | 0.5 (≈ 1.63 µM) | 6 | 5.1 | –
12 | CC(=O)N1CCN(c2ccc(OCC3COC(Cn4ccnc4)(c4ccc(Cl)cc4Cl)O3)cc2)CC1 (stereo not given) [KETOCONAZOLE] | 125 | 20 (≈ 37.6 µM) | 1.6 (≈ 3.01 µM) | 1 (≈ 1.88 µM) | 2 (≈ 3.76 µM) | 102 | 8 (≈ 15.1 µM) | 6.6 (≈ 12.4 µM) | 8 (≈ 15.1 µM) | 16 (≈ 30.1 µM) | 32 (≈ 60.2 µM) | 16.3 (≈ 30.7 µM) | 5.9 (≈ 11.1 µM) | 4 (≈ 7.53 µM) | 8 (≈ 15.1 µM) | 4 (≈ 7.53 µM) | 0.5 (≈ 0.941 µM) | 0.06 (≈ 0.113 µM) | 12.8 | 15.6 | –
13 | Clc1ccc(COC(Cn2ccnc2)c2ccc(Cl)cc2Cl)c(Cl)c1 (stereo not given) [MICONAZOLE] | 120 | 3 (≈ 7.21 µM) | 0.9 (≈ 2.16 µM) | 1 (≈ 2.4 µM) | 1 (≈ 2.4 µM) | 80 | 4 (≈ 9.61 µM) | 3 (≈ 7.21 µM) | 2 (≈ 4.81 µM) | 8 (≈ 19.2 µM) | 16 (≈ 38.4 µM) | 12.2 (≈ 29.3 µM) | 3.25 (≈ 7.81 µM) | 4 (≈ 9.61 µM) | 4 (≈ 9.61 µM) | 4 (≈ 9.61 µM) | 0.5 (≈ 1.2 µM) | 1 (≈ 2.4 µM) | 20 | 30 | –
